Source: ChEMBL document CHEMBL4346713, “Design, synthesis and docking studies of benzimidazole derivatives as potential EGFR inhibitors” (2019)
Activity calls are given as the source filed them. The rule behind the calls is not given here.

How the values were obtained:
MCF7 [1] = assay: Antiproliferation activity against human MCF7 cells assessed as inhibition of cell proliferation at 10 uM by MTT assay relative to control; format: functional
Summary of the method: (§1)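 Cells grown at 37°C in high-glucose DMEM with 10% FBS, 2 mM L-glutamine and 1% penicillin–streptomycin. Compounds, dissolved in DMSO, were added at 80% confluency, with DMSO-only and untreated wells as controls. MTT in PBS was then added for 2 h at 37°C. Formazan was dissolved in DMSO and read at 550 nm, with viability expressed relative to control cells set as 100%.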

MCF7 [2] = assay: Antiproliferation activity against human MCF7 cells assessed as inhibition of cell proliferation at 1 uM by MTT assay relative to control; format: functional; summary of the method: as §1

Row | Structure (SMILES) | inhibition (MCF7 [1]) | inhibition at 1 µM (MCF7 [2]) [%]
1 | S=c1[nH]nc(Cn2c(-c3ccc(OCc4ccccc4)c(OCc4ccccc4)c3)nc3ccccc32)n1CCN1CCOCC1 | inactive | 
2 | C#Cc1cccc(Nc2ncnc3cc(OCCOC)c(OCCOC)cc23)c1 [ERLOTINIB] |  | 60
